Test results published in paper PMC4160279 (Journal of the American Chemical Society, 2014).

What was measured:
[1] = target: P dimer VA387 (Human calicivirus NLV/VA98387/1998, UniProt Q913Z3); assay: Direct ESI-MS assay; type: binding; details: n = 3
Method in brief: (§1)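 Recombinant P dimer (P domain residues 222–539, made in E. coli via a GST fusion system) was titrated with at least four initial oligosaccharide concentrations, in triplicate. Example mix: 12 μM dimer, 80 μM ligand, 4 μM reference protein. Bound/free abundance ratios were taken as solution ratios after nonspecific-binding correction. Ka,int was fitted assuming two independent, equivalent sites.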

[2] = target: T1, P dimer VA115 (Human calicivirus NLV/VA98115/1998, UniProt Q91H12); assay: Direct ESI-MS assay; type: binding; details: n = 3
T1 sequence (Q91H12 227-545): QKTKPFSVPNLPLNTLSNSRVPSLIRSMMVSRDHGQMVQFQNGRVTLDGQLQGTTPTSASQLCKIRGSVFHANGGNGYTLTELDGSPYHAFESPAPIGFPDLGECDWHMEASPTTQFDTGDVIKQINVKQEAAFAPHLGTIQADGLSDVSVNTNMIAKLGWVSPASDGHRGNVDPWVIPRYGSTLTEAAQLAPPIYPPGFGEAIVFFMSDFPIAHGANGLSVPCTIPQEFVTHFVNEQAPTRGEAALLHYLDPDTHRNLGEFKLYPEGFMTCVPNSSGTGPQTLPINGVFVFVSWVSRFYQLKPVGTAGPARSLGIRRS
Method in brief: as §1

[3] = system: NoV VA387 P dimer; assay: Direct ESI-MS assay, NoV VA387 P dimer; set-up: species or system human NoV VA387 (GII.4); details: intrinsic (per binding site) association constant; aqueous ammonium acetate (200 mM), pH 7, 25 °C
Method in brief: (§2)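 Recombinant P dimer, buffer-exchanged into ammonium acetate and quantified by UV, was mixed (e.g., 12 μM) with ganglioside oligosaccharide (e.g., 80 μM) and reference protein (4 μM). Nanoelectrospray in negative ion mode used capillary −0.8 kV, cone 60 V and source 60 °C. Runs covered ≥4 initial ligand concentrations in triplicate. Ka,int came from bound/free abundance ratios, corrected for nonspecific binding, with two equivalent sites.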

[4] = system: NoV VA115 P dimer; assay: Direct ESI-MS assay, NoV VA115 P dimer; set-up: species or system human NoV VA115 (GI.3); details: intrinsic (per binding site) association constant; aqueous ammonium acetate (200 mM), pH 7, 25 °C
Method in brief: as §2

Sequence of P dimer VA387 (Q913Z3 222-539): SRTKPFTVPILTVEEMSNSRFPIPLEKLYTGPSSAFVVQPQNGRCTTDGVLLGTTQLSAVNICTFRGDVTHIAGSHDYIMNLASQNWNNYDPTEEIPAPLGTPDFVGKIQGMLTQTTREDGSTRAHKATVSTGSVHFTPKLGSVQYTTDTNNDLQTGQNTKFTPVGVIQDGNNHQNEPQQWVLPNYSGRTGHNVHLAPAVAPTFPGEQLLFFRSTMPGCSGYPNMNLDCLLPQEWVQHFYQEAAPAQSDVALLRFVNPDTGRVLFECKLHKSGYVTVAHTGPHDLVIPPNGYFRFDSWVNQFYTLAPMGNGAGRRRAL

Row | SMILES | Kd [1] [mM] | Kd [2] [mM] | Ka,int P dimer VA387 [3] | Ka,int P dimer VA115 [4] [M^–1] | Ka,int [2] [M⁻¹]
1 | CC(=O)N[C@H]1[C@H](O[C@@H]2[C@H](O[C@]3(C(=O)O)C[C@H](O)[C@@H](NC(C)=O)[C@H]([C@H](O)[C@H](O)CO)O3)[C@@H](O)[C@H](O[C@H]3[C@H](O)[C@@H](O)C(O)O[C@@H]3CO)O[C@@H]2CO)O[C@H](CO)[C@H](O)[C@@H]1O[C@@H]1O[C@H](CO)[C@H](O)[C@H](O[C@]2(C(=O)O)C[C@H](O)[C@@H](NC(C)=O)[C@H]([C@H](O)[C@H](O)CO)O2)[C@H]1O (stereo partly shown) [GD1a, GD1a ganglioside oligosaccharide (Neu5Aca2-3Galb1-3GalNAcb1-4(Neu5Aca2-3)Galb1-4Glc)] | > 10 | 3.12 | – | – | –
2 | CC(=O)N[C@H]1[C@H](O[C@@H]2[C@H](O[C@]3(C(=O)O)C[C@H](O)[C@@H](NC(C)=O)[C@H]([C@H](O)[C@@H](CO)O[C@]4(C(=O)O)C[C@H](O)[C@@H](NC(C)=O)[C@H]([C@H](O)[C@H](O)CO)O4)O3)[C@@H](O)[C@H](O[C@H]3[C@H](O)[C@@H](O)C(O)O[C@@H]3CO)O[C@@H]2CO)O[C@H](CO)[C@H](O)[C@@H]1O[C@@H]1O[C@H](CO)[C@H](O)[C@H](O)[C@H]1O (stereo partly shown) [GD1b, GD1b ganglioside oligosaccharide (Galb1-3GalNAcb1-4(Neu5Aca2-8Neu5Aca2-3)Galb1-4Glc)] | – | 2.94 | – | – | –
3 | CC(=O)N[C@H]1[C@H](O[C@@H]2[C@H](O[C@]3(C(=O)O)C[C@H](O)[C@@H](NC(C)=O)[C@H]([C@H](O)[C@@H](CO)O[C@]4(C(=O)O)C[C@H](O)[C@@H](NC(C)=O)[C@H]([C@H](O)[C@H](O)CO)O4)O3)[C@@H](O)[C@H](O[C@H]3[C@H](O)[C@@H](O)C(O)O[C@@H]3CO)O[C@@H]2CO)O[C@H](CO)[C@H](O)[C@@H]1O[C@@H]1O[C@H](CO)[C@H](O)[C@H](O)[C@H]1O (stereo partly shown) [GD1b] | – | – | do not show any detectable binding | 340 ± 50 | –
4 | CC(=O)N[C@H]1[C@H](O[C@@H]2[C@H](O[C@]3(C(=O)O)C[C@H](O)[C@@H](NC(C)=O)[C@H]([C@H](O)[C@@H](CO)O[C@]4(C(=O)O)C[C@H](O)[C@@H](NC(C)=O)[C@H]([C@H](O)[C@H](O)CO)O4)O3)[C@@H](O)[C@H](O[C@H]3[C@H](O)[C@@H](O)C(O)O[C@@H]3CO)O[C@@H]2CO)O[C@H](CO)[C@H](O)[C@@H]1O (stereo partly shown) [GD2, GD2 ganglioside oligosaccharide (GalNAcb1-4(Neu5Aca2-8Neu5Aca2-3)Galb1-4Glc)] | 6.67 | 1.43 | – | – | –
5 | CC(=O)N[C@H]1[C@H](O[C@@H]2[C@H](O[C@]3(C(=O)O)C[C@H](O)[C@@H](NC(C)=O)[C@H]([C@H](O)[C@@H](CO)O[C@]4(C(=O)O)C[C@H](O)[C@@H](NC(C)=O)[C@H]([C@H](O)[C@H](O)CO)O4)O3)[C@@H](O)[C@H](O[C@H]3[C@H](O)[C@@H](O)C(O)O[C@@H]3CO)O[C@@H]2CO)O[C@H](CO)[C@H](O)[C@@H]1O (stereo partly shown) [GD2] | – | – | 150 ± 60 M^–1 | 700 ± 140 | –
6 | CC(=O)N[C@H]1[C@H]([C@H](O)[C@H](O)CO)O[C@@](O[C@H](CO)[C@@H](O)[C@@H]2O[C@@](O[C@H]3[C@@H](O)[C@@H](CO)O[C@@H](O[C@H]4[C@H](O)[C@@H](O)C(O)O[C@@H]4CO)[C@@H]3O)(C(=O)O)C[C@H](O)[C@H]2NC(C)=O)(C(=O)O)C[C@@H]1O (stereo partly shown) [GD3, GD3 ganglioside oligosaccharide (Neu5Aca2-8Neu5Aca2-3Galb1-4Glc)] | 2.94 | 2.38 | – | – | –
7 | CC(=O)N[C@H]1[C@H]([C@H](O)[C@H](O)CO)O[C@@](O[C@H](CO)[C@@H](O)[C@@H]2O[C@@](O[C@H]3[C@@H](O)[C@@H](CO)O[C@@H](O[C@H]4[C@H](O)[C@@H](O)C(O)O[C@@H]4CO)[C@@H]3O)(C(=O)O)C[C@H](O)[C@H]2NC(C)=O)(C(=O)O)C[C@@H]1O (stereo partly shown) [GD3] | – | – | 340 ± 60 M^–1 | 420 ± 140 | –
8 | CC(=O)N[C@H]1[C@H](O[C@@H]2[C@H](O[C@]3(C(=O)O)C[C@H](O)[C@@H](NC(C)=O)[C@H]([C@H](O)[C@H](O)CO)O3)[C@@H](O)[C@H](O[C@H]3[C@H](O)[C@@H](O)C(O)O[C@@H]3CO)O[C@@H]2CO)O[C@H](CO)[C@H](O)[C@@H]1O[C@@H]1O[C@H](CO)[C@H](O)[C@H](O)[C@H]1O (stereo partly shown) [GM1a] | – | – | 350 ± 80 M^–1 | 400 ± 140 | –
9 | CC(=O)N[C@H]1[C@H](O[C@@H]2[C@H](O)[C@@H](O)[C@H](O[C@H]3[C@H](O)[C@@H](O)C(O)O[C@@H]3CO)O[C@@H]2CO)O[C@H](CO)[C@H](O)[C@@H]1O[C@@H]1O[C@H](CO)[C@H](O)[C@H](O[C@]2(C(=O)O)C[C@H](O)[C@@H](NC(C)=O)[C@H]([C@H](O)[C@H](O)CO)O2)[C@H]1O (stereo partly shown) [GM1b] | – | – | 180 ± 60 M^–1 | 480 ± 110 | –
10 | CC(=O)N[C@H]1[C@H](O[C@@H]2[C@H](O[C@]3(C(=O)O)C[C@H](O)[C@@H](NC(C)=O)[C@H]([C@H](O)[C@H](O)CO)O3)[C@@H](O)[C@H](O[C@H]3[C@H](O)[C@@H](O)C(O)O[C@@H]3CO)O[C@@H]2CO)O[C@H](CO)[C@H](O)[C@@H]1O (stereo partly shown) [GM2] | – | – | 360 ± 90 M^–1 | 700 ± 200 | –
11 | CC(=O)N[C@H]1[C@H](O[C@@H]2[C@H](O[C@]3(C(=O)O)C[C@H](O)[C@@H](NC(C)=O)[C@H]([C@H](O)[C@H](O)CO)O3)[C@@H](O)[C@H](O[C@H]3[C@H](O)[C@@H](O)C(O)O[C@@H]3CO)O[C@@H]2CO)O[C@H](CO)[C@H](O)[C@@H]1O[C@@H]1O[C@H](CO)[C@H](O)[C@H](O[C@]2(C(=O)O)C[C@H](O)[C@@H](NC(C)=O)[C@H]([C@H](O)[C@@H](CO)O[C@]3(C(=O)O)C[C@H](O)[C@@H](NC(C)=O)[C@H]([C@H](O)[C@H](O)CO)O3)O2)[C@H]1O (stereo partly shown) [GT1a, GT1a ganglioside oligosaccharide (Neu5Aca2-8Neu5Aca2-3Galb1-3GalNAcb1-4(Neu5Aca2-3)Galb1-4Glc)] | – | – | – | – | 210 ± 70
12 | CC(=O)N[C@H]1[C@H](O[C@@H]2[C@H](O[C@]3(C(=O)O)C[C@H](O)[C@@H](NC(C)=O)[C@H]([C@H](O)[C@H](O)CO)O3)[C@@H](O)[C@H](O[C@H]3[C@H](O)[C@@H](O)C(O)O[C@@H]3CO)O[C@@H]2CO)O[C@H](CO)[C@H](O)[C@@H]1O[C@@H]1O[C@H](CO)[C@H](O)[C@H](O[C@]2(C(=O)O)C[C@H](O)[C@@H](NC(C)=O)[C@H]([C@H](O)[C@@H](CO)O[C@]3(C(=O)O)C[C@H](O)[C@@H](NC(C)=O)[C@H]([C@H](O)[C@H](O)CO)O3)O2)[C@H]1O (stereo partly shown) [GT1a] | – | – | do not show any detectable binding | 210 ± 70 | –
13 | CC(=O)N[C@H]1[C@H](O[C@@H]2[C@H](O[C@]3(C(=O)O)C[C@H](O)[C@@H](NC(C)=O)[C@H]([C@H](O)[C@@H](CO)O[C@]4(C(=O)O)C[C@H](O)[C@@H](NC(C)=O)[C@H]([C@H](O)[C@@H](CO)O[C@]5(C(=O)O)C[C@H](O)[C@@H](NC(C)=O)[C@H]([C@H](O)[C@H](O)CO)O5)O4)O3)[C@@H](O)[C@H](O[C@H]3[C@H](O)[C@@H](O)C(O)O[C@@H]3CO)O[C@@H]2CO)O[C@H](CO)[C@H](O)[C@@H]1O[C@@H]1O[C@H](CO)[C@H](O)[C@H](O)[C@H]1O (stereo partly shown) [GT1c] | – | – | <100 M^–1 | 260 ± 110 | –
14 | CC(=O)NC1C(OC2C(CO)OC(OC3C(CO)OC(O)C(O)C3O)C(O)C2OC2(C(=O)O)CC(O)C(NC(C)=O)C(C(O)C(CO)OC3(C(=O)O)CC(O)C(NC(C)=O)C(C(O)C(CO)OC4(C(=O)O)CC(O)C(NC(C)=O)C(C(O)C(O)CO)O4)O3)O2)OC(CO)C(O)C1O (stereo not shown) [GT2] | – | – | <100 M^–1 | 230 ± 50 | –
15 | CC(=O)NC1C(O)CC(OC(CO)C(O)C2OC(OC(CO)C(O)C3OC(OC4C(O)C(CO)OC(OC5C(CO)OC(O)C(O)C5O)C4O)(C(=O)O)CC(O)C3NC(C)=O)(C(=O)O)CC(O)C2NC(C)=O)(C(=O)O)OC1C(O)C(O)CO (stereo not shown) [GT3, GT3 ganglioside oligosaccharide (Neu5Aca2-8Neu5Aca2-8Neu5Aca2-3Galb1-4Glc)] | – | 3.23 | – | – | –
16 | CC(=O)NC1C(O)CC(OC(CO)C(O)C2OC(OC(CO)C(O)C3OC(OC4C(O)C(CO)OC(OC5C(CO)OC(O)C(O)C5O)C4O)(C(=O)O)CC(O)C3NC(C)=O)(C(=O)O)CC(O)C2NC(C)=O)(C(=O)O)OC1C(O)C(O)CO (stereo not shown) [GT3] | – | – | do not show any detectable binding | 310 ± 150 | –
17 | CC(=O)NC1C(O)CC(OC2C(O)C(OC3C(CO)OC(O)C(O)C3O)OC(CO)C2OC2OC(CO)C(O)C(OC3OC(CO)C(O)C(O)C3OC3OC(C)C(O)C(O)C3O)C2NC(C)=O)(C(=O)O)OC1C(O)C(O)CO (stereo not shown) [fucosyl-GM1] | – | – | 460 ± 150 M^–1 | 600 ± 130 | –
